Test results published in ChEMBL document CHEMBL1137789, “Synthesis, binding, and modeling studies of new cytisine derivatives, as ligands for neuronal nicotinic acetylcholine receptor subtypes” (J Med Chem, 2009).

Key:
Type in all cases: cell membranes
[1] = biological target: T1, Neuronal acetylcholine receptor; alpha4/beta2 (Rattus norvegicus, UniProt P09483+P12390); experiment: Displacement of (+/-)-[3H]epibatidine from alpha4beta2 nicotinic acetylcholine receptor in rat brain cortex membrane homogenates
T1 sequence (P09483 whole entry): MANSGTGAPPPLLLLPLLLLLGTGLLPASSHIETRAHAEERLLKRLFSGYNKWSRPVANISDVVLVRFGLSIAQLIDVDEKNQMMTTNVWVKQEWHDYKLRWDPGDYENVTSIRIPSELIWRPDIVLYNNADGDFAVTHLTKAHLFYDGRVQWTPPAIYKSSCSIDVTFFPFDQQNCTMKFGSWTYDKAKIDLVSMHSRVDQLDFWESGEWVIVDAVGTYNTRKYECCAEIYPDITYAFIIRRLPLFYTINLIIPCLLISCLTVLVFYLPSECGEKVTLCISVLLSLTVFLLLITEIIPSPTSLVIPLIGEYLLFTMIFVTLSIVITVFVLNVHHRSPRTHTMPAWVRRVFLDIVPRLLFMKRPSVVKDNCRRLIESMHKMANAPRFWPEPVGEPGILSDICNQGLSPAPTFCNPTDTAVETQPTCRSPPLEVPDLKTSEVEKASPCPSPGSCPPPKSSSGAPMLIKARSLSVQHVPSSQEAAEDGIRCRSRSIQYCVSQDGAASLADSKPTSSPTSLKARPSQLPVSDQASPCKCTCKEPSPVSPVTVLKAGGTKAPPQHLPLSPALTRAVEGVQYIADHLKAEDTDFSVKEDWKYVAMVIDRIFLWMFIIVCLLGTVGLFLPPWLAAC
T1 sequence (P12390 whole entry): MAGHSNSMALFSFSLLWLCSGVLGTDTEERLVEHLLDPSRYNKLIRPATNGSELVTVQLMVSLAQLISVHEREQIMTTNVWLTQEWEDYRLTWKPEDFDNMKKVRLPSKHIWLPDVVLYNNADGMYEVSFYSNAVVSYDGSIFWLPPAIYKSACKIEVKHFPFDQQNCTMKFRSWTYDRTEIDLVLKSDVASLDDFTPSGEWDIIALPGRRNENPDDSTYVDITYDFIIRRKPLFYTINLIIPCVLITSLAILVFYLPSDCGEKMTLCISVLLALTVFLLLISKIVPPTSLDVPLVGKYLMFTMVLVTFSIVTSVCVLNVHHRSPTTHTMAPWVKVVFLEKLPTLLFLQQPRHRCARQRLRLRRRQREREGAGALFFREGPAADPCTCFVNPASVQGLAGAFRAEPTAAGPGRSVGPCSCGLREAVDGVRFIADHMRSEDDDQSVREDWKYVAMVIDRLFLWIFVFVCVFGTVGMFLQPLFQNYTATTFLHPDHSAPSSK
How it was run: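 Compounds (10 pM-10 mM) preincubated 30 min rt, then overnight at 4 °C with 0.005-0.1 nM final [³H]-epibatidine. Nonspecific: 100 nM epibatidine. Filtration, β counting. Ki by LIGAND fit of three independent experiments.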

[2] = biological target: Neuronal acetylcholine receptor subunit alpha-7 (Rattus norvegicus, UniProt Q05941); experiment: Displacement of [125I]alpha-bungarotoxin from alpha7 nicotinic acetylcholine receptor in rat brain cortex membrane homogenates
Chain of Neuronal acetylcholine receptor subunit alpha-7 (Q05941 whole entry): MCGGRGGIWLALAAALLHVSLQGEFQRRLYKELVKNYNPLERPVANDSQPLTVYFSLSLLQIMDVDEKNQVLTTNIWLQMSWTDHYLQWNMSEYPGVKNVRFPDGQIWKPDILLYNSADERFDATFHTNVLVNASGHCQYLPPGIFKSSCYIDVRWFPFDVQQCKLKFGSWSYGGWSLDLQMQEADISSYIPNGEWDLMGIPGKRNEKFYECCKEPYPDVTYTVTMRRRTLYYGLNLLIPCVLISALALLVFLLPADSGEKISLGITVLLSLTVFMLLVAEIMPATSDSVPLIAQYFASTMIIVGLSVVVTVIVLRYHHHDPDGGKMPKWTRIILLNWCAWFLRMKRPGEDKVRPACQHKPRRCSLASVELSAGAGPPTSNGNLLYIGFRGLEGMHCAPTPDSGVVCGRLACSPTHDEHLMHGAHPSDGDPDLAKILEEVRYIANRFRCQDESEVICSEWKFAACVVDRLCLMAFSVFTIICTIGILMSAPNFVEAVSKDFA
How it was run: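 Cortex membrane homogenates from 21-day-old rats in buffer A (Tris-HCl pH 7 with salts, PMSF). Compounds (10 pM-10 mM) preincubated 30 min at rt, then overnight at rt with 1 nM final [¹²⁵I]-α-bungarotoxin. Nonspecific: 1 μM unlabeled α-bungarotoxin. Filtration, γ counting. Ki fitted by LIGAND from three independent competition experiments; no inhibition up to 200 μM taken as Ki >100 μM.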

[3] = biological target: T1, Neuronal acetylcholine receptor; alpha4/beta2; experiment: Displacement of [3H]cytisine from alpha4beta2 nicotinic acetylcholine receptor in rat brain cortex membrane homogenates

Row | SMILES | Ki [1] [nM] | Ki [2] [nM] | Ki [3] [nM]
1 | CC(=O)CCN1C[C@@H]2C[C@H](C1)c1cccc(=O)n1C2 | 8.7 | 1240 | 3.2
2 | Cc1ccc(CCCN2C[C@@H]3C[C@H](C2)c2cccc(=O)n2C3)cc1 | 7200 | > 50000 | 
3 | O=C(CCCN1C[C@@H]2C[C@H](C1)c1cccc(=O)n1C2)c1ccc(F)cc1 | 965 | > 50000 | 670
4 | NC(=O)CCN1C[C@@H]2C[C@H](C1)c1cccc(=O)n1C2 | 35 | 3600 | 
5 | CC(=O)CCCN1C[C@@H]2C[C@H](C1)c1cccc(=O)n1C2 | 757 | > 50000 | 
6 | O=c1cccc2n1C[C@H]1C[C@@H]2CN(Cc2cccnc2)C1 | 6600 | > 100000 | 
7 | O=c1cccc2n1C[C@H]1C[C@@H]2CN(CCc2ccccc2)C1 | 28 | 25000 | 78
8 | O=c1cccc2n1C[C@H]1C[C@@H]2CN(CCc2ccccn2)C1 | 941 | > 100000 | 
9 | O=c1cccc2n1C[C@H]1C[C@@H]2CN(CCCCc2ccc(F)cc2)C1 | 13000 | > 50000 | 
10 | O=c1cccc2n1C[C@H]1C[C@@H]2CN(CCCc2cccnc2)C1 | 744 | > 100000 | 
11 | O=c1cccc2n1C[C@H]1C[C@@H]2CN(CCCCc2ccccc2)C1 | 3900 |  | 2220
12 | O=c1cccc2n1C[C@H]1C[C@@H]2CN(CCCc2ccccc2)C1 | 63 | 13000 | 42
13 | O=C(CN1C[C@@H]2C[C@H](C1)c1cccc(=O)n1C2)c1ccccc1 | 17 | 2250 | 
14 | O=C(CCN1C[C@@H]2C[C@H](C1)c1cccc(=O)n1C2)c1ccccc1 | 2.6 | 550 | 7.2
15 | O=C(CCN1C[C@@H]2C[C@H](C1)c1cccc(=O)n1C2)c1ccc(F)cc1 | 5.3 | 433 | 13
16 | Cc1ccc(CCN2C[C@@H]3C[C@H](C2)c2cccc(=O)n2C3)cc1 | 727 | > 50000 | 
17 | O=c1cccc2n1C[C@H]1C[C@@H]2CN(Cc2ccccc2)C1 | 850 | > 50000 | 1000
18 | NC(=O)CN1C[C@@H]2C[C@H](C1)c1cccc(=O)n1C2 | 7300 | > 50000 | 
19 | CCCCCN1C[C@@H]2C[C@H](C1)c1cccc(=O)n1C2 | 332 | 39700 | 43.5
20 | O=C(CCCN1C[C@@H]2C[C@H](C1)c1cccc(=O)n1C2)c1ccccc1 | 816 | > 50000 | 
21 | O=c1cccc2n1C[C@H]1C[C@@H]2CN(Cc2ccncc2)C1 | 675 | > 100000 | 
22 | O=c1cccc2n1C[C@H]1C[C@@H]2CN(Cc2ccc(F)cc2)C1 | 330 | 78700 | 183
23 | O=c1cccc2n1C[C@H]1C[C@@H]2CN(CCc2ccc(F)cc2)C1 | 1300 | > 50000 | 
24 | O=c1cccc2n1C[C@H]1C[C@@H]2CN(CCc2ccncc2)C1 | 7.2 | 4200 | 
25 | O=c1cccc2n1C[C@H]1C[C@@H]2CN(CCCc2ccc(F)cc2)C1 | 5000 | > 50000 | 611
26 | O=C(CN1C[C@@H]2C[C@H](C1)c1cccc(=O)n1C2)c1ccc(F)cc1 | 409 |  | 172
27 | O=c1cccc2n1C[C@@H]1CNC[C@H]2C1 [CYTISINICLINE] | 0.48 | 331 | 0.34
